Experimental data from different studies.
Lines come from different studies, so protocols differ.
Melanocortin receptor 3: Melanocortin receptor 3 (Mus musculus, UniProt P33033)
ADORA2B: Adenosine receptor A2b (ADORA2B, Homo sapiens, UniProt P29275)
PBRM1 bromodomain: Protein polybromo-1, bromodomain (PBRM1, Homo sapiens, UniProt Q86U86)

Compound	target	read-out	mode	technique	notes	measurement	result
CSCC[C@H](NC(=O)[C@@H](NC(=O)[C@@H](N)Cc1ccc(O)cc1)C(C)C)C(=O)NCC(=O)N[C@@H](Cc1c[nH]cn1)C(=O)N[C@@H](Cc1ccccc1)C(=O)O	Melanocortin receptor 3	reporter gene	agonist			EC50	> 100000 nM
CCNC(=O)[C@H]1O[C@@H](n2cnc3c(N)nc(NN=C[C@H]4CCC=CO4)nc32)[C@H](O)[C@@H]1O	ADORA2B	GTPγS binding	agonist		cell membranes	EC50	13200 nM
C#CCN1CCCn2c1nc1c2c(=O)n(C)c(=O)n1C	ADORA2B	ligand displacement		radioligand	cell membranes	Ki	> 10000 nM
CSCC[C@H](NC(=O)[C@@H](N)Cc1ccc(O)cc1)C(=O)N[C@@H](Cc1c[nH]cn1)C(=O)N[C@@H](Cc1ccccc1)C(=O)N[C@@H](CCCNC(=N)N)C(=O)N[C@@H](Cc1c[nH]c2ccccc12)C(=O)N[C@@H](Cc1ccccc1)C(=O)O	Melanocortin receptor 3	reporter gene	agonist			EC50	10400 nM
C=CN1CCCn2c1nc1c2c(=O)n(C)c(=O)n1C	ADORA2B	ligand displacement		radioligand	cell membranes	Ki	> 10000 nM
Cc1cc2ccccc2n1CCNC(=O)c1ccc(N2CCCCC2)cc1	Prostaglandin E2 receptor EP2 subtype (PTGER2, Homo sapiens, UniProt P43116)	cAMP	antagonist	TR-FRET		Kb	~10 nM
Cc1cc2nc3c(=O)[nH]c(=O)nc-3n(C[C@H](O)[C@H](O)[C@H](O)COP(=O)(O)OP(=O)(O)OC[C@H]3O[C@@H](n4cnc5c(N)ncnc54)[C@H](O)[C@@H]3O)c2cc1C	Muscleblind-like protein 1 (Homo sapiens, UniProt Q9NR56)	binding			lysate	Kd	23 nM
CC(C)CC(C)N1CCCn2c1nc1c2c(=O)n(C)c(=O)n1C (stereo not shown)	ADORA2B	ligand displacement		radioligand	cell membranes	Ki	> 10000 nM
Cc1ncsc1-c1ccc(CNC(=O)[C@@H]2C[C@@H](O)CN2C(=O)[C@@H](NC(=O)C2(F)CC2)C(C)(C)C)c(OCCOc2ccc(CN3CCN(c4cc(-c5ccccc5O)nnc4N)CC3)cc2)c1	PBRM1 bromodomain	binding		SPR		Kd	830 nM
CCCCCN1CCCn2c1nc1c2c(=O)n(C)c(=O)n1C	ADORA2B	ligand displacement		radioligand	cell membranes	Ki	> 10000 nM
CCCCCCCC/C=C\CCCCCCCC(=O)SCCNC(=O)CCNC(=O)[C@H](O)C(C)(C)COP(=O)(O)OP(=O)(O)OC[C@H]1O[C@@H](n2cnc3c(N)ncnc32)[C@H](O)[C@@H]1OP(=O)(O)O	fadR (Vibrio cholerae, UniProt Q9KQU8)	binding		ITC		Kd	6 nM
COCCOc1ccc(N2CCN(CCn3ncc4c3nc(N)n3nc(-c5ccco5)nc43)CC2)cc1	ADORA2B	ligand displacement		radioligand	cell membranes	Ki	> 1000 nM
CCCCCCCCCCCCC/C=C/[C@@H](O)[C@@H](N)COP(=O)(O)O	Potassium channel subfamily K member 2 (KCNK2, Homo sapiens, UniProt O95069)	binding		BRET		Kd	> 500000 nM
CCOc1cc(-c2nncn2C)ccc1Nc1ncc2cc(C)nc(NCC(C)(C)C)c2n1	Dual serine/threonine and tyrosine protein kinase (DSTYK, Homo sapiens, UniProt Q6XUX3)	binding		competition with immobilised ligand		Kd	170 nM
N[C@@H](CCC(=O)O)C(=O)O	Metabotropic glutamate receptor 8 (Grm8, Rattus norvegicus, UniProt P70579)	calcium signal	agonist			EC50	770 nM
N=C(N)NCCC[C@H](NC(=O)[C@H](CC(=O)O)NC(=O)[C@H](Cc1c[nH]c2ccccc12)NC(=O)[C@H](CCCNC(=N)N)NC(=O)[C@@H](N)Cc1ccccc1)C(=O)N[C@@H](Cc1ccccc1)C(=O)O	Melanocortin receptor 3	reporter gene	agonist			EC50	20400 nM
CC(=O)N[C@H](C(=O)N1C[C@H](O)C[C@H]1C(=O)NCc1ccc(-c2scnc2C)cc1)C(C)(C)SCCCCCCNC(=O)C[C@@H]1N=C(c2ccc(Cl)cc2)c2c(sc(C)c2C)-n2c(C)nnc21	Bromodomain-containing protein 2, BD1 (BRD2, Homo sapiens, UniProt P25440)	binding		ITC		Kd	111 nM
CSCC[C@H](NC(=O)[C@@H](NC(=O)[C@@H](N)Cc1ccc(O)cc1)C(C)C)C(=O)NCC(=O)N[C@@H](Cc1c[nH]cn1)C(=O)N[C@@H](Cc1ccccc1)C(=O)N[C@@H](CCCNC(=N)N)C(=O)N[C@@H](Cc1c[nH]c2ccccc12)C(=O)N[C@@H](CC(=O)O)C(=O)N[C@@H](CCCNC(=N)N)C(=O)O	Melanocortin receptor 3	reporter gene	agonist			EC50	36 nM
Cc1ncsc1-c1ccc(CNC(=O)[C@@H]2C[C@H](O)CN2C(=O)[C@@H](NC(=O)C2(F)CC2)C(C)(C)C)c(OCCc2ccc(CN3CCN(c4cc(-c5ccccc5O)nnc4N)CC3)cc2)c1	PBRM1 bromodomain	binding		SPR		Kd	1200 nM
Nc1nc2c(ncn2[C@@H]2O[C@H](COP(=O)(O)OP(=O)(O)O)[C@@H](OP(=O)(O)OP(=O)(O)O)[C@H]2O)c(=O)[nH]1	speC (Escherichia coli, UniProt P21169)	binding		ITC		Kd	1600 nM
CSCC[C@H](N)C(=O)NCC(=O)N[C@@H](Cc1c[nH]cn1)C(=O)N[C@@H](Cc1ccccc1)C(=O)N[C@@H](CCCNC(=N)N)C(=O)N[C@@H](Cc1c[nH]c2ccccc12)C(=O)N[C@@H](CC(=O)O)C(=O)N[C@@H](CCCNC(=N)N)C(=O)N[C@@H](Cc1ccccc1)C(=O)NCC(=O)O	Melanocortin receptor 3	reporter gene	agonist			EC50	260 nM
C[N+]1(C)CCC(OC(=O)C(c2ccccc2)c2ccccc2)CC1	Muscarinic acetylcholine receptor M1 (CHRM1, Homo sapiens, UniProt P11229)	ligand displacement		radioligand		IC50	5.27 nM
N=C(N)NCCC[C@H](NC(=O)[C@H](CC(=O)O)NC(=O)[C@H](Cc1c[nH]c2ccccc12)NC(=O)[C@H](CCCNC(=N)N)NC(=O)[C@H](Cc1ccccc1)NC(=O)[C@H](Cc1c[nH]cn1)NC(=O)CN)C(=O)N[C@@H](Cc1ccccc1)C(=O)NCC(=O)O	Melanocortin receptor 3	reporter gene	agonist			EC50	760 nM
CCCN1CCCn2c1nc1c2c(=O)n(C)c(=O)n1C	ADORA2B	ligand displacement		radioligand	cell membranes	Ki	> 10000 nM
N=C(N)NCCC[C@H](NC(=O)[C@H](CC(=O)O)NC(=O)[C@H](Cc1c[nH]c2ccccc12)NC(=O)[C@H](CCCNC(=N)N)NC(=O)[C@H](Cc1ccccc1)NC(=O)[C@@H](N)Cc1c[nH]cn1)C(=O)N[C@@H](Cc1ccccc1)C(=O)NCC(=O)O	Melanocortin receptor 3	reporter gene	agonist			EC50	2670 nM
CCCCN1CCC(COC(=O)c2ccc(N)c(OCF)c2)CC1	Beta-3 adrenergic receptor (ADRB3, Homo sapiens, UniProt P13945)	cell-free assay		radioligand		Ki	> 10000 nM
N=C(N)NCCC[C@H](NC(=O)[C@@H](N)CC(=O)O)C(=O)N[C@@H](Cc1ccccc1)C(=O)NCC(=O)O	Melanocortin receptor 3	reporter gene	agonist			EC50	> 100000 nM
CC(C)CCCC(C)N1CCCn2c1nc1c2c(=O)n(C)c(=O)n1C (stereo not shown)	ADORA2B	ligand displacement		radioligand	cell membranes	Ki	> 10000 nM
